Data set [1] concerns human UDP-α-D-glucose-6-dehydrogenase (hUGDH). It counts as biochemical. Particulars: for Kcat: UDP-Glc saturation curves, global fit ± standard error. A digest of the protocol:
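100 nM hexamer (500 nM dimer constructs) in 50 mM HEPES pH 7.5, 50 mM NaCl, 5 mM EDTA, 25 °C, saturating NAD+, varied UDP-Glc and UDP-Xyl. NADH was read at 340 nm. Frieden fits of early progress curves gave vss.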

Data set [2] has the same test system. Nature of the data set: Steady state kinetics: NAD+ substrate saturation curves. It counts as biochemical. A digest of the protocol: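 Separate 5-min, 25 °C pre-incubations of enzyme and substrate, then mixing. Enzyme was 100 nM hexameric hUGDH in 50 mM HEPES pH 7.5, 50 mM NaCl, 5 mM EDTA, with saturating UDP-Glc and varied NAD+. NADH was followed continuously at 340 nm (6220 M−1cm−1). Progress curves before 10% substrate depletion were fit to Frieden's equation for vss. Saturation curves were fit to the sigmoidal rate equation; n ≥ 10 data points.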

Data set [3] has the same test system. Nature of the data set: Stopped-flow analysis of hUGDH hysteresis. It counts as biochemical. Particulars: hUGDHFL versus hUGDHΔID, pre-steady state progress curves. The method, boiled down:
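Stopped-flow, 25 °C. 500 nM full-length or tail-deleted enzyme in 50 mM HEPES pH 7.5, 50 mM NaCl, 5 mM EDTA was mixed 1:1 with buffer holding substrate and cofactor, giving 250 nM enzyme with both saturating. NADH absorbance at 340 nm was taken every 10–15 ms. Curves were fit to Frieden's equation for lag length; mean and s.d. from ≥ 6 curves.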

Data set [4] has as its target T1, human UDP-α-D-glucose-6-dehydrogenase (hUGDH) (Homo sapiens, UniProt O60701).
T1 sequence (O60701 1-464 limits assumed): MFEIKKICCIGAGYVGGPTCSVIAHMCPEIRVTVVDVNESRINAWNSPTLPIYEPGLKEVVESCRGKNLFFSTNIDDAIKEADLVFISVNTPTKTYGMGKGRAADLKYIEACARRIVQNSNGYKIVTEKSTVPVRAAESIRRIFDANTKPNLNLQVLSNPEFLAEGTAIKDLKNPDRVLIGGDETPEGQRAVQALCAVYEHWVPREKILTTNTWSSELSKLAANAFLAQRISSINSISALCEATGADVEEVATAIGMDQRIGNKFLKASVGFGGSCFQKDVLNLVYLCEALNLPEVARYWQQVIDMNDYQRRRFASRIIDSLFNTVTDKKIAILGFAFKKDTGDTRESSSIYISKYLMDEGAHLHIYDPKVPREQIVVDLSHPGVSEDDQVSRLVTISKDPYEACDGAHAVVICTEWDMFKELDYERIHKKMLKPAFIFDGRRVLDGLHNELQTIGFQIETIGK
Nature of the data set: Transient state kinetics of UDP-Xyl binding. To be noted: hUGDHFL versus hUGDHΔID. A digest of the protocol:
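Stopped-flow intrinsic tryptophan fluorescence at 25 °C (dead time ~1.2 ms): 500 nM enzyme (syringe) mixed with varied UDP-Xyl, excitation 290 nm, emission cutoff filter below 320 nm. Traces were averaged over ≥ 4 replicates per concentration and inner-filter corrected. Six concentrations were globally fit by numerical simulation to a binding-plus-two-isomerization model, selected by confidence contour analysis. Binding free energy used a mM standard state.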

The nature of data set [5]: Thermodynamic shift assay. Format: physicochemical. Particulars: thermal denaturation, hUGDHFL-dimer versus hUGDHΔID-dimer (Fig. 3d). The method, boiled down: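 Dimeric constructs at 0.1 mg/mL with 5X SYPRO Orange in 50 mM HEPES pH 7.5, 50 mM NaCl, 5 mM EDTA were spun and equilibrated 20 min. Fluorescence (excitation 470–505 nm, emission 540–570 nm) was recorded every 30 s while heating from 25 to 80 °C at […] in a qPCR instrument. Buffer-control baselines were subtracted; N ≥ 3.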

Like-named read-outs stand apart in the source and are kept apart here. Marks after values point to notes of the source that are not given here.

B1: FL: full-length human UDP-α-D-glucose-6-dehydrogenase with the native 30-residue ID-tail (residues 465–494) (protein, UniProt O60701 1-494, looked up)
chain: MFEIKKICCIGAGYVGGPTCSVIAHMCPEIRVTVVDVNESRINAWNSPTLPIYEPGLKEVVESCRGKNLFFSTNIDDAIKEADLVFISVNTPTKTYGMGKGRAADLKYIEACARRIVQNSNGYKIVTEKSTVPVRAAESIRRIFDANTKPNLNLQVLSNPEFLAEGTAIKDLKNPDRVLIGGDETPEGQRAVQALCAVYEHWVPREKILTTNTWSSELSKLAANAFLAQRISSINSISALCEATGADVEEVATAIGMDQRIGNKFLKASVGFGGSCFQKDVLNLVYLCEALNLPEVARYWQQVIDMNDYQRRRFASRIIDSLFNTVTDKKIAILGFAFKKDTGDTRESSSIYISKYLMDEGAHLHIYDPKVPREQIVVDLSHPGVSEDDQVSRLVTISKDPYEACDGAHAVVICTEWDMFKELDYERIHKKMLKPAFIFDGRRVLDGLHNELQTIGFQIETIGKKVSSKRIPYAPSGEIPKFSLQDPPNKKPKV
modifications: full-length
B1: the figures for the Kcat in data set [1] and in data set [2] (NAD+ saturation curves) were 0.8 ± 0.01 s⁻¹ and 0.9 ± 0.08 S^-1, respectively. Besides, in data set [2] (NAD+ saturation (Equation 6)), the “Hill (h)” value turned out to be 0.8 ± 0.1. The “K0.5 (NAD^+)” value in data set [2] (NAD+ saturation, sigmoidal rate equation (Equation 6), hexameric enzyme) stood at 0.8 ± 0.20 mM. Moreover, in data set [3], the “slowing of the rate of activation hysteresis (E* to E) by the ID-tail” value came out at 39%. In addition, in data set [4], the “enhancement of the initial UDP-Xyl binding step by the ID-tail” value is 4.4 fold. Besides, the “gain in affinity of the initial UDP-Xyl binding step” value in data set [4] is -0.9 kcal/mol.

B2: hUGDH: human UDP-α-D-glucose-6-dehydrogenase, named without a construct (protein, UniProt O60701 1-494, looked up)
UDP-glucose 6-dehydrogenase: MFEIKKICCIGAGYVGGPTCSVIAHMCPEIRVTVVDVNESRINAWNSPTLPIYEPGLKEVVESCRGKNLFFSTNIDDAIKEADLVFISVNTPTKTYGMGKGRAADLKYIEACARRIVQNSNGYKIVTEKSTVPVRAAESIRRIFDANTKPNLNLQVLSNPEFLAEGTAIKDLKNPDRVLIGGDETPEGQRAVQALCAVYEHWVPREKILTTNTWSSELSKLAANAFLAQRISSINSISALCEATGADVEEVATAIGMDQRIGNKFLKASVGFGGSCFQKDVLNLVYLCEALNLPEVARYWQQVIDMNDYQRRRFASRIIDSLFNTVTDKKIAILGFAFKKDTGDTRESSSIYISKYLMDEGAHLHIYDPKVPREQIVVDLSHPGVSEDDQVSRLVTISKDPYEACDGAHAVVICTEWDMFKELDYERIHKKMLKPAFIFDGRRVLDGLHNELQTIGFQIETIGKKVSSKRIPYAPSGEIPKFSLQDPPNKKPKV
Regarding B2, the “destabilization by the ID-tail” value in data set [5] is 3.5 °C.

B3: FL-A136M: full-length hUGDH with the allostery quenching A136M substitution (protein, UniProt O60701 1-494, looked up, variant A136M)
chain: MFEIKKICCIGAGYVGGPTCSVIAHMCPEIRVTVVDVNESRINAWNSPTLPIYEPGLKEVVESCRGKNLFFSTNIDDAIKEADLVFISVNTPTKTYGMGKGRAADLKYIEACARRIVQNSNGYKIVTEKSTVPVRMAESIRRIFDANTKPNLNLQVLSNPEFLAEGTAIKDLKNPDRVLIGGDETPEGQRAVQALCAVYEHWVPREKILTTNTWSSELSKLAANAFLAQRISSINSISALCEATGADVEEVATAIGMDQRIGNKFLKASVGFGGSCFQKDVLNLVYLCEALNLPEVARYWQQVIDMNDYQRRRFASRIIDSLFNTVTDKKIAILGFAFKKDTGDTRESSSIYISKYLMDEGAHLHIYDPKVPREQIVVDLSHPGVSEDDQVSRLVTISKDPYEACDGAHAVVICTEWDMFKELDYERIHKKMLKPAFIFDGRRVLDGLHNELQTIGFQIETIGKKVSSKRIPYAPSGEIPKFSLQDPPNKKPKV
modifications: full-length
B3 gave a Kcat in data set [1] of 0.7 ± 0.01 s⁻¹. Besides, the “ΔΔG, change in UDP-Xyl binding free energy” value in data set [1] (relative to the hUGDHΔID-A136M) is on record as 0.03^g kcal•mol^-1.

The values above are taken from paper PMC6415545 (Nature, 2018).
